High-throughput results (PubChem)
Rows were chosen to be rich in hits. Some 2.6% of all compounds tested hit in one or more screens of this group.
SENP8 block-1: blocks human SENP8 cleavage of Nedd8 substrate; Q96LD8; recombinant SENP8, Nedd8 substrate fluorescence; inhibition, % at 20 µM; 0.64% of 360,000 active; AID 602440; in the data active = inhibition mostly above about 40%, no sharp cut-off; inactive = mostly below about 27%
SENP1 inh: SENP1 (human) catalytic domain inhibition. Q9P0U3. recombinant SENP1 catalytic domain, CyPet-SUMO1-YPet FRET cleavage. inhibition, % at 10 µM. 0.21% of 360,000 active. AID 624204;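 active = inhibition at least 30% at 10 µM, raw YFP signal under a set limit, fluorescence ratio 0.5 to 1.5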;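 also: 0% = enzyme with DMSO and 100% = no enzyme wells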
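Test system: recombinant human SENP1 catalytic domain, His6-tagged / Medium: pH 8 Tris buffer with EDTA, NaCl, BME, BSA, NP40, catalase / Also added: SUMO1 FRET substrate flanked by Cypet and Ypet, 25 nM / Times: 50 min reaction at room temperature / Signal: FRET, CFP and YFP emission / Control set: no-enzyme low control and enzyme-plus-DMSO high control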
SENP7 block: blocks the human protease SENP7 | recombinant SENP7, Z-RLRGG-aminoluciferin luminescence, 40 min | inhibition, % at 5 µM | 1.5% of 330,000 active | AID 434973;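 active = inhibition above about 50% at the single test dose, limit read from the data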;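 also: plate controls were DMSO with enzyme for no effect and no enzyme buffer wells for full effect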
SENP6 inh: SENP6 protease inhibition | Q9GZR1 | Recombinant SENP6 catalytic domain, aminoluciferin luminescence | AID 2599 | 1.8% of 330,000 active | inhibition, % at 10 µM;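 active = inhibition above about 50% at the single tested dose, limit read from the data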;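 also: plate controls were DMSO wells with enzyme for no effect and DMSO wells lacking enzyme for full effect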
Target sequence (Q9GZR1 628-1112 limits assumed): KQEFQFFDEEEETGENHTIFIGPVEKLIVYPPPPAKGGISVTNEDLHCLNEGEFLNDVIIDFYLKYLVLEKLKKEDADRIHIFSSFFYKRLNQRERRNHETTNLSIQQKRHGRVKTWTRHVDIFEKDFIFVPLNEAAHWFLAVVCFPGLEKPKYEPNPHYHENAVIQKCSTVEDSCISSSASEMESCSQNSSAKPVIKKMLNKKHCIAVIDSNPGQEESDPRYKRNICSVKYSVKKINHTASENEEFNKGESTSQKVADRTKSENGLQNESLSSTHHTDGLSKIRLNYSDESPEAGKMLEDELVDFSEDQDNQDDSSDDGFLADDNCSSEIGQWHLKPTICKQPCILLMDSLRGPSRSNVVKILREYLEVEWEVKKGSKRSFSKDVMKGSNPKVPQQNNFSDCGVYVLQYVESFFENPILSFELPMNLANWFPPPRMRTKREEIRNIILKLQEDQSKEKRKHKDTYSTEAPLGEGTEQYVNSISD
Platelet DG rel: platelet dense granule release activity; human platelet-rich plasma, SFLLRN dense granule ATP release, luminescence; inhibition, %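 (compounds screened at 7.5 µM in platelet-rich plasma)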; 0.22% of 300,000 active; AID 1663;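 active = mean replicate score, as percent of positive control, at or above 50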
SENP8 block-2: inhibitors of human SENP8 protease. inhibition, % at 10 µM. AID 2540. purified SENP8, Z-RLRGG-aminoluciferin cleavage, luminescence. 1.2% of 330,000 active. Q96LD8; in the data active = inhibition above about 50%
SENP8 conf: confirmation of human SENP8 protease inhibitors; 40% of 6,200 active; shares compounds with SENP7 block; inhibition, % at 12.5 µM; Recombinant SENP8, Z-RLRGG-aminoluciferin luminescence, 60 min;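 active = mean inhibition across replicates above about 50%, limit read from the data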
SENP6 conf: human SENP6 inhibition, confirmed. recombinant SENP6, Z-RLRGG-aminoluciferin luminescence. inhibition, % at 12.5 µM. shares compounds with SENP7 block. 58% of 6,200 active. AID 488915
SENP7 conf: human SENP7 inhibition, confirmed; shares compounds with SENP7 block; recombinant SENP7, Z-RLRGG-aminoluciferin luminescence, 40 min; inhibition, % at 12.5 µM; 69% of 6,200 active; AID 488917
Casp3 SENP sel: caspase-3 inhibition (SENP selectivity assay); shares compounds with SENP7 block; purified caspase-3, Z-DEVD-aminoluciferin luminescence, 60 min; inhibition, % at 12.5 µM; 60% of 6,200 active;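 active = mean inhibition above about 50%, limit read from the data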;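 also: plate controls were enzyme with DMSO for no effect and wells without caspase-3 for full effect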
SENP luc ctr: interferes with luciferase luminescence in SENP counter-screen; shares compounds with SENP7 block; Pre-incubated SENP8/Z-RLRGG-aminoluciferin, luciferase luminescence interference; inhibition, % at 12.5 µM; 39% of 6,200 active; AID 488919;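 active = mean inhibition above about 50% when retested at one dose, limit read from the data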;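 also: plate controls were DMSO wells with completed reaction for no effect and substrate without enzyme for full effect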
* marks the source's active call; other numbers are inactive results.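 The calls were made as follows, unless noted: active = mean inhibition above about 50% in the one-dose retest (limit read from the data); inactive = the rest.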

`Fc1cccc2sc(Nc3nnc(-c4ccccc4)o3)nc12` gave SENP8 block-1 -315, SENP1 inh -35, SENP7 block 45, SENP6 inh 85*, Platelet DG rel 10, SENP8 block-2 63*, SENP8 conf 8, SENP6 conf 7, SENP7 conf 1, Casp3 SENP sel 60* and SENP luc ctr 3.
Screening CCOC(=O)c1sc(NC(=O)Nc2ccccc2)cc1C returned SENP8 block-1 -79, SENP1 inh 2, SENP7 block 89*, SENP6 inh 98*, Platelet DG rel -2, SENP8 block-2 81*, SENP8 conf 91*, SENP6 conf 91*, SENP7 conf 98*, Casp3 SENP sel 68* and SENP luc ctr 72*.
O=C(N/N=C/c1cc(Br)c(O)c(Br)c1)c1cc2c(ccc3ccccc32)o1 was read as SENP8 block-1 -178, SENP1 inh -23, SENP7 block 1, SENP6 inh 8 and SENP8 block-2 13.
CCCCCCn1c(O)c(/C=C2\C=NN=C2c2ccccc2)sc1=S was read as SENP8 block-1 42*, SENP1 inh -7, SENP7 block -2, SENP6 inh -5, Platelet DG rel 23 and SENP8 block-2 -5.
Cn1cc(Cl)c(C(=O)NNC(=S)NCc2ccco2)n1 was read as SENP8 block-1 -1, SENP1 inh -1, SENP7 block 4, SENP6 inh 8, Platelet DG rel 1 and SENP8 block-2 -2.
Screening CC(C)(OC(=O)c1ccc(C#N)cc1)c1cc2ccccc2c(=O)o1 returned SENP8 block-1 9, SENP1 inh 2, SENP7 block 6, SENP6 inh 4 and SENP8 block-2 1.
O=C1C=C(c2cccc3c2sc2ccccc23)C[C@@H](c2ccc(F)cc2)C1 was read as SENP8 block-1 -55, SENP1 inh 0, SENP7 block 0, SENP6 inh 6 and SENP8 block-2 5.
For Cc1ccc(C=C2C(=O)c3ccccc3C2=O)o1 the results were SENP8 block-1 22, SENP1 inh -2, SENP7 block 95*, SENP6 inh 97*, Platelet DG rel 30, SENP8 block-2 79*, SENP8 conf 96*, SENP6 conf 97*, SENP7 conf 101*, Casp3 SENP sel 96* and SENP luc ctr 75*.
`CN1CC=C2C(C#N)=C(N)C(C#N)(C#N)[C@H](c3ccoc3)[C@H]2C1` gave SENP8 block-1 inactive, SENP1 inh -14, SENP7 block 41, SENP6 inh 76*, Platelet DG rel -33, SENP8 block-2 27, SENP8 conf 12, SENP6 conf 10, SENP7 conf 2, Casp3 SENP sel -2 and SENP luc ctr -7.
Screening CCOC(=O)C(NC(=O)c1ccccc1Cl)(Nc1sc2c(c1C(N)=O)CCC2)C(F)(F)F (stereo not given) returned SENP8 block-1 7, SENP1 inh -6 and Platelet DG rel -2.
COc1cc(/C=N/Nc2ccc(C(=O)O)cc2)cc(OC)c1OC was read as SENP8 block-1 -134, SENP1 inh -2, SENP7 block 71*, SENP6 inh 88*, Platelet DG rel 1, SENP8 block-2 74*, SENP8 conf 88*, SENP6 conf 86*, SENP7 conf 98*, Casp3 SENP sel 81* and SENP luc ctr 36.
